In general, viability refers to a read-out of living cells in per cent, often relative to untreated cells. By inhibition is commonly meant the drop in the measured response relative to a control, in per cent.

The results in this text go back to PubChem BioAssay.

The source made the active and inactive calls.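 How the source made its calls, unless noted: active means viability at or under a set limit in both replicates, limit being median viability minus 3 SD (cut at about 48% in these data, passing the limit was not always enough); inconclusive means at or under the limit in just one replicate; inactive means at or above the limit in both replicates.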

A short description of experiment [1]: SK-BR-3 cell growth inhibitors, pilot screen, 24 h, human (AID 572;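 active means viability at or below 10% of carrier control in both of two separate runs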;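 further: compound exposure lasted between 18 and 24 h rather than exactly 24 h; 100% = carrier-treated control wells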). The conditions noted are these: SK-BR-3 viability, CellTiter-Glo luminescence, at 10 µM, stronger effect = lower value.
Experiment [2] can be described thus: HUVEC growth inhibition – cell-based, human, primary screen (AID 575;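 active means viability at or below 30% in both replicate assays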;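 further: 100% = median of untreated cell wells with 0.1% DMSO on each plate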). The conditions noted are these: HUVEC proliferation, CellTiter-Glo luminescence, 72 h; at 10 µM; stronger effect = lower value. The gist of the method: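 Test system – primary HUVEC, no more than 12 passages · Dosing – one dose, 10 µM final, 0.1% DMSO · Times – 72 h treatment at 37 °C · Measured by – ATP-based CellTiter-Glo luminescent read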
Background: In ATP-based viability assays light output follows the ATP content of the culture.

Experiment [3] in a line: growth inhibitors of H69AR lung tumor, primary screen, human, duplicate replicates (AID 580).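 Further: 100% = mean luminescence of untreated wells and 0% = no signal.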 Particulars: H69AR lung tumor cells viability, ATP luminescence, 72 h; at 10 µM; stronger effect = lower value.
Experiment [4] can be described thus: reversal of MRP1-mediated doxorubicin resistance, pilot screen, H69AR cells, doxorubicin co-treatment (AID 601;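 active means viability loss from added drug above about 55%, and viability with drug at most 40%, in both replicates, limit read from the data, passing the limit was not always enough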). The conditions noted are these: CellTiter-Glo, 72 h, at 10 µM; for differential viability (reversal): stronger effect = higher value.
Experiment [5] can be described thus: 384-well plate pilot, post-Golgi transport modulator project, inhibition of yeast transport mutant growth (AID 636; in the data active means inhibition above about 31%). The conditions noted are these: absorbance 615 nm, about 18 h, stronger effect = higher value.
Experiment [6] is described as follows: growth suppression of yeast trafficking mutant, preliminary HTS, modulators of trafficking downstream of Golgi apparatus project, 1536-format plate, OD 615 nm (AID 637; in the data active means inhibition above about 30%). The conditions noted are these: yeast transport mutant growth, absorbance 615 nm, 18 h; stronger effect = higher value.
The mark [7] stands for this setting: H69AR cells + 2 uM doxorubicin, measured here: viability with 2 uM doxorubicin, stronger effect = lower value.
The mark [8] stands for this setting: H69AR cells, compound alone cytotoxicity.

As for `N#CC1=C(N)N(c2ccccc2)C(c2ccccc2)C1(C#N)C#N` (configuration not stated), the viability is 84.5% (inactive) in experiment [1]; 81.6% (inactive) in experiment [2]; 80.1% (inactive) in experiment [3]; 78.8% in experiment [4] (setting [7]); 80.1% in experiment [4] (setting [8]). For the same compound, the differential viability (reversal) in experiment [4] (H69AR cells + 2 uM doxorubicin) is 1.28% (inactive). Also, the inhibition in experiment [5] was -6.27% (inactive); in experiment [6], -0.97% (inactive).
For `Cc1ccc(S(=O)(=O)N2CCCN(S(=O)(=O)C3CCS(=O)(=O)C3)CC2)cc1` (configuration not stated), the viability is 124% (inactive) in experiment [1]; 101% (inactive) in experiment [2]; 99.1% (inactive) in experiment [3]; 90.4% in experiment [4] (setting [7]); 99.1% in experiment [4] (setting [8]). In addition, the differential viability (reversal) in experiment [4] (H69AR cells + 2 uM doxorubicin) was 8.77% (inactive). Besides, the figures for the inhibition in experiment [5] and in experiment [6] were -7.2% (inactive) and 1.09% (inactive), respectively.
Turning to `CN1C(C(=O)Nc2ccccn2)=C(O)c2ccccc2S1(=O)=O`, the viability in experiment [1] is 115% (inactive); in experiment [2], 94.7% (inactive); in experiment [3] it was 101% (inactive); in experiment [4] (setting [7]), 87.7%; in experiment [4] (setting [8]), 101%. In addition, in experiment [4] (H69AR cells + 2 uM doxorubicin), the differential viability (reversal) is 13.4% (inactive). Moreover, the inhibition in experiment [5] is 0.39% (inactive); in experiment [6], -0.83% (inactive).
On to `COC(=O)c1ccccc1NC(=O)C1CCN(S(=O)(=O)c2cc(C)ccc2OC)CC1`, for which the viability in experiment [1] is 78% (inactive); in experiment [2], 78.9% (inactive); in experiment [3], 79.1% (inactive); in experiment [4] (setting [7]), 92.3%; in experiment [4] (setting [8]), 79.1%. Moreover, the differential viability (reversal) in experiment [4] (H69AR cells + 2 uM doxorubicin) is -13.2% (inactive). The inhibition was -11.1% (inactive) in experiment [5] and 0.48% (inactive) in experiment [6].
Take `O=C(O)c1cc2cc(F)ccc2[nH]1`: the viability is 110% (inactive) in experiment [1]; 78.4% (inactive) in experiment [2]; 94.5% (inactive) in experiment [3]; 112% in experiment [4] (setting [7]); 94.5% in experiment [4] (setting [8]). The differential viability (reversal) in experiment [4] (H69AR cells + 2 uM doxorubicin) was -17.1% (inactive). Also, the figures for the inhibition in experiment [5] and in experiment [6] were -1.82% (inactive) and -4.67% (inactive), respectively.
For the compound `COc1ccc(Cl)cc1NC(=O)CSc1nncn1-c1cccnc1`, the viability is 92% (inactive) in experiment [1]; 102% (inactive) in experiment [2]; 88.3% (inactive) in experiment [3]; 86.3% in experiment [4] (setting [7]); 88.3% in experiment [4] (setting [8]). Besides, the differential viability (reversal) in experiment [4] (H69AR cells + 2 uM doxorubicin) was 2.01% (inactive). The inhibition was -7.07% (inactive) in experiment [5] and -3.27% (inactive) in experiment [6].
Regarding `CCOc1cc(C(=O)N(C)Cc2cc3ccccc3[nH]c2=O)cc(OCC)c1OCC`, the viability was 92% (inactive) in experiment [1]; 107% (inactive) in experiment [2]; 98.6% (inactive) in experiment [3]; 96.6% in experiment [4] (setting [7]); 98.6% in experiment [4] (setting [8]). Further, the differential viability (reversal) in experiment [4] (H69AR cells + 2 uM doxorubicin) was 2.04% (inactive). Further, the inhibition in experiment [5] was -7.43% (inactive); in experiment [6], -4.18% (inactive).
In the case of `COC(=O)c1ccccc1NC(=O)CN1CCC(n2nnc3cc(F)ccc32)CC1`, the viability in experiment [1] is 64% (inactive); in experiment [2], 94.9% (inactive); in experiment [3], 100% (inactive); in experiment [4] (setting [7]), 89.7%; in experiment [4] (setting [8]), 100%. In addition, in experiment [4] (H69AR cells + 2 uM doxorubicin), the differential viability (reversal) is 10.3% (inactive). Also, the inhibition in experiment [5] is -6.16% (inactive); in experiment [6], -1.27% (inactive).
As for `Cc1nn(-c2nc3ccccc3[nH]2)c(N)c1-c1ccccc1`, the viability in experiment [1] is 97% (inactive); in experiment [2], 62.5% (inactive); in experiment [3], 41.3% (active); in experiment [4] (setting [7]), 68.9%; in experiment [4] (setting [8]) it was 41.3%. The differential viability (reversal) in experiment [4] (H69AR cells + 2 uM doxorubicin) was -27.6% (inactive). Also, the values for the inhibition in experiment [5] and in experiment [6] were 11.6% (inactive) and 2.7% (inactive), respectively.
On to `O=C(c1cccc2c1C(=O)N(Cc1cccnc1)C2)N1CCN(c2ccccc2)CC1`, for which the viability in experiment [1] was 127% (inactive); in experiment [2] it was 97.3% (inactive); in experiment [3], 93.3% (inactive); in experiment [4] (setting [7]), 89.5%; in experiment [4] (setting [8]), 93.3%. Also, in experiment [4] (H69AR cells + 2 uM doxorubicin), the differential viability (reversal) is 3.83% (inactive). In addition, the inhibition in experiment [5] is -4.93% (inactive); in experiment [6], -1.09% (inactive).
Consider `COc1ccc(S(=O)(=O)N2CCCC(C(=O)NCc3ccccn3)C2)cc1` (configuration not stated), for which the viability was 146% (inactive) in experiment [1]; 96.8% (inactive) in experiment [2]; 95.5% (inactive) in experiment [3]; 91.6% in experiment [4] (setting [7]); 95.5% in experiment [4] (setting [8]). Further, the differential viability (reversal) in experiment [4] (H69AR cells + 2 uM doxorubicin) was 3.92% (inactive). Besides, the results for the inhibition in experiment [5] and in experiment [6] were -1.43% (inactive) and -0.66% (inactive), respectively.
`Cc1nn(-c2ccccc2)c2[nH]c(C(F)(F)F)cc(=O)c12`: the viability in experiment [1] was 131% (inactive); in experiment [2], 95.6% (inactive); in experiment [3], 108% (inactive); in experiment [4] (setting [7]), 118%; in experiment [4] (setting [8]), 108%. Also, the differential viability (reversal) in experiment [4] (H69AR cells + 2 uM doxorubicin) is -10.8% (inactive). The inhibition in experiment [5] is -5.62% (inactive); in experiment [6], 4.36% (inactive).
Consider `Cc1cccc(C)c1NC(=O)COC(=O)c1nonc1N`, for which the viability in experiment [1] is 79% (inactive); in experiment [2] it was 108% (inactive); in experiment [3], 98.9% (inactive); in experiment [4] (setting [7]), 94.3%; in experiment [4] (setting [8]), 98.9%. In addition, in experiment [4] (H69AR cells + 2 uM doxorubicin), the differential viability (reversal) was 4.63% (inactive). Moreover, the inhibition in experiment [5] is -4.13% (inactive); in experiment [6], -7.09% (inactive).
`Cc1c(C(=O)NCc2ccoc2)oc2ccc3c(c12)C(=O)CC(C)(C)O3`: the viability was 129% (inactive) in experiment [1]; 75.1% (inactive) in experiment [2]; 76.2% (inactive) in experiment [3]; 78.9% in experiment [4] (setting [7]); 76.2% in experiment [4] (setting [8]). The differential viability (reversal) in experiment [4] (H69AR cells + 2 uM doxorubicin) was -2.74% (inactive). The inhibition in experiment [5] was -0.52% (inactive); in experiment [6], 3.77% (inactive).
